Source: PMC5824357 (RNA, 2018)
Ends that are not written are not given here. MBP = not defined here; MS2 = not defined here; HA = not defined here

What was measured:
[1] = test system: β-globin-6xMS2bs reporter; assay: Tethering assay in human HEK293T cells; type: cell-based; conditions: MS2-HA-tagged, three independent experiments
[2] = test system: Dm NOT1-CN9BD–CAF40 complex; assay: In vitro MBP pull-down, Dm CN9BD–CAF40; type: binding, Drosophila melanogaster; conditions: MBP-tagged proteins, amylose resin, 50 mM HEPES pH 7.5, 200 mM NaCl, 2 mM DTT, 1 h; SDS-PAGE, Coomassie
Method in brief: (§1)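 Proteins were expressed in E. coli BL21 (DE3) Star overnight at 20°C. Tethered-protein constructs carried an N-terminal MBP tag and were purified by amylose resin, anion exchange and gel filtration. MBP (20 µg, negative control) or MBP fusion (40 µg) was incubated 1 h with equimolar purified CCR4–NOT modules plus amylose resin. Beads were washed five times and eluted with 25 mM maltose. Eluates were TCA-precipitated and analysed by SDS-PAGE/Coomassie.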

Hs CN9BD–CAF40 complex = assay: In vitro MBP pull-down, human CN9BD–CAF40; type: binding; conditions: MBP-tagged proteins, amylose resin, 50 mM HEPES pH 7.5, 200 mM NaCl, 2 mM DTT, 1 h; SDS-PAGE, Coomassie
Method in brief: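 The Hs complex was MBP-NOT1-CN9BD (V1351–L1588) co-expressed in E. coli with His6-CAF40 (R19–E285), purified on amylose, tags removed by HRV3C, then heparin and gel filtration. MBP (20 µg, control) or MBP fusion (40 µg) was incubated 1 h with equimolar complex and amylose resin. Beads were washed five times, eluted with 25 mM maltose, TCA-precipitated and analysed by SDS-PAGE/Coomassie.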

Hs CCR4-NOT subcomplexes = assay: In vitro MBP pull-down, other Hs CCR4–NOT subcomplexes; type: binding, human; conditions: NOT1-10-11 module, catalytic module, CD, NOT3 N-terminal coiled coil, MBP-tagged Bam, pH 7.5, 1 h
Method in brief: as §1

[3] = test system: catalytic module (containing Hs CCR4a); assay: In vitro MBP pull-down, Hs catalytic module; type: binding, human; conditions: recombinant proteins
[4] = test system: Dm NOT1-CN9BD–CAF40 complex (containing CAF40 V186E or 2xMut); assay: In vitro MBP pull-down, Dm CN9BD–CAF40 with CAF40 mutants; type: binding, Drosophila melanogaster; conditions: MBP-tagged Bam, pH 7.5, 1 h
Method in brief: as §1

F-Luc-5BoxB mRNA [5] = assay: Tethering assay in S2 cells, F-Luc-5BoxB reporter; type: cell-based, Drosophila melanogaster
F-Luc-5BoxB-A95C7-HhR = assay: Tethering assay in S2 cells, F-Luc-5BoxB-A95C7-HhR reporter; type: cell-based, Drosophila melanogaster
F-Luc-5BoxB mRNA [6] = assay: mRNA half-life in S2 cells after actinomycin D; type: cell-based, Drosophila melanogaster; conditions: actinomycin D 5 µg/ml; northern blot
Method in brief: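 S2 cells were Effectene-transfected with F-Luc-5BoxB reporter, R-Luc control and λN-HA-tagged test protein. Three days post-transfection they were treated with actinomycin D (5 µg/ml final) and collected at successive time points. Reporter mRNA remaining was measured by northern blotting of total RNA.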

Dm CAF40 (GFP-tagged) = assay: Coimmunoprecipitation in S2 cells, CAF40; type: binding, Drosophila melanogaster; conditions: HA-tagged Bam, S2 cell lysates, RNaseA
Dm CAF40 (V186E) = assay: Coimmunoprecipitation in S2 cells, CAF40 V186E; type: binding, Drosophila melanogaster; conditions: HA-tagged Bam, S2 cell lysates, RNaseA
CCR4 (GFP-tagged) = assay: Coimmunoprecipitation in S2 cells, CCR4; type: binding, Drosophila melanogaster; conditions: HA-tagged Bam, S2 cell lysates, RNaseA
NOT1 (GFP-tagged) = assay: Coimmunoprecipitation in S2 cells, NOT1; type: binding, Drosophila melanogaster; conditions: HA-tagged Bam, S2 cell lysates, RNaseA
NOT2 (GFP-tagged) = assay: Coimmunoprecipitation in S2 cells, NOT2; type: binding, Drosophila melanogaster; conditions: HA-tagged Bam, S2 cell lysates, RNaseA
NOT3 (GFP-tagged) = assay: Coimmunoprecipitation in S2 cells, NOT3; type: binding, Drosophila melanogaster; conditions: HA-tagged Bam, S2 cell lysates, RNaseA
endogenous NOT1 = assay: SBP pull-down in HEK293T cells, NOT1; type: binding, human
Method in brief: (§2)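 HEK293T cells expressed V5-SBP-tagged full-length test protein, with V5-SBP-MBP as negative control. SBP pull-down from lysates was done in the presence of RNaseA. Input (1.5% of V5-SBP proteins, 1% of endogenous CCR4–NOT subunits) and bound fractions (10% and 30%, respectively) were analysed by western blotting with ECL detection.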

endogenous NOT2 = assay: SBP pull-down in HEK293T cells, NOT2; type: binding, human
Method in brief: as §2

endogenous NOT3 = assay: SBP pull-down in HEK293T cells, NOT3; type: binding, human
Method in brief: as §2

endogenous CAF40 = assay: SBP pull-down in HEK293T cells, CAF40; type: binding, human; conditions: V5-SBP-tagged, wild-type HEK293T, RNaseA
Method in brief: as §2

HA-tagged CCR4 = assay: SBP pull-down in HEK293T cells, CCR4; type: binding
Method in brief: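 Control or CAF40-null HEK293T cells coexpressed HA-CCR4 with V5-SBP-tagged full-length test protein or V5-SBP-MBP negative control. SBP pull-down was done in lysates containing RNaseA. Input (1.5% V5-SBP proteins, 1% CCR4–NOT subunits) and bound (10% and 30%) fractions were western blotted with ECL detection.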

[7] = V5-SBP-tagged, wild-type HEK293T, RNaseA

For “CBM alone fused to MBP: MS2-HA-MBP-Bam 13–36 ({MS2-HA-MBP}-DDQQLDHNFKQMEEHLALMVEGNE; reading uncertain; UniProt P22745 13-36, looked up, fragment)”, the “degradation/repression of β-globin-6xMS2bs reporter” value [1] was “as active as full-length Bam”.

B1: Bam: Drosophila melanogaster Bag-of-marbles, Uniprot P22745, residues 1–442, variously tagged (protein)
chain: MLNARDVCPEGNDDQQLDHNFKQMEEHLALMVEGNENEDPRKATCEYEDTNEDGATCTSGVLSEIQENFGRLRLCDVTAPLLEFHGLDCLQQIQKRSRHFAFDGSPAKKSRSGGVLVTGPKQKQLQKENVWNRKSKGSASADNIEKLPITIEKLHMIGLHGDCLEHNAVLRLMNLFRSLHDHLTADLGFSRQNSMPSDYLFDMPVKSTMPKSLNVRYQLQVLCTKVERFLVQQRRTLEANRHFDFEKYDECDKLLKGFASYLDNFKLLLKPKMRNRNGNSGSNADKFHTQRMERLLIGLRDWIKAAHLSVHVFNWEMDLEHRYSGAMTESHKSLNERAILLSGAELRAAEARGISAEDLFIAQRYKLGGPIYCVLEQHEFLSALIANPETYFPPSVVAICGPQKLGAVSMEQPSASEEEFEETEEVPSSPPRHTGRVPRFRS
modifications: left off: MBP, N-terminal, kept
For B1, the interaction in pull-down [2] was “also interacted with the Dm CN9BD–CAF40 module”, the interaction in pull-down (Hs CN9BD–CAF40 complex) was “interacted only with the CN9BD–CAF40 module” and the “interaction in pull-down with any other subcomplex” value (Hs CCR4-NOT subcomplexes) was “not with any other subcomplex”. For the same molecule, the “direct interaction with the catalytic module” value [3] was “did not observe a direct interaction”, the “displacement of CAF1-NOT1 subcomplex from CCR4a” value [3] was “did not competitively displace the CAF1-NOT1 subcomplex from CCR4a” and the “disruption of interaction by V186E substitution in CAF40” value ([4]; CAF40 V186E) was “sufficient to disrupt the interaction with Bam in vitro”. For the same molecule, the “disruption of interaction by 2xMut in CAF40” value ([4]; CAF40 Y139D, G146W (2xMut)) was “sufficient to disrupt the interaction with Bam in vitro”, the “tethering activity in CAF40-depleted cells” value (F-Luc-5BoxB mRNA [5]; CAF40 KD (∼10% of control levels)) was “partially suppressed Bam activity” and the “repression in CAF40-depleted cells complemented with CAF40 V186E” value (F-Luc-5BoxB mRNA [5]; CAF40 KD + CAF40 V186E) was “not by expression of the CAF40 V186E mutant”. The “repression in CAF40-depleted cells complemented with wild-type CAF40” value (F-Luc-5BoxB mRNA [5]; CAF40 KD + wild-type CAF40) was “restored by transient expression of wild-type CAF40”, the “F-Luc-5BoxB mRNA degradation in DCP2-depleted cells” value (F-Luc-5BoxB mRNA [5]; DCP2 knockdown, DCP2 E361Q overexpressed) was “impaired” and the “F-Luc activity in DCP2-depleted cells” value (F-Luc-5BoxB mRNA [5]; DCP2 knockdown, DCP2 E361Q overexpressed, F-Luc activity) was “not restored”. The “tethering activity in cells overexpressing CAF40 V186E” value (F-Luc-5BoxB mRNA [5]; GFP-CAF40 V186E overexpressed) was “suppressed in cells overexpressing the CAF40 V186E mutant”, the “tethering activity in cells overexpressing CAF40 wild-type” value (F-Luc-5BoxB mRNA [5]; GFP-CAF40 wild-type overexpressed) was “not when CAF40 wild-type was overexpressed” and the “F-Luc-5BoxB mRNA degradation after NOT1 depletion” value (F-Luc-5BoxB mRNA [5]; NOT1-depleted S2 cells) was “partially suppressed degradation of F-Luc-5BoxB mRNA”. The “repression of deadenylation-resistant reporter” value (F-Luc-5BoxB-A95C7-HhR) was “repressed the expression of this reporter in S2 cells”, the mRNA half-life (F-Luc-5BoxB mRNA [6]) was “shortening of the mRNA half-life” and the “coimmunoprecipitation with CAF40” value (Dm CAF40 (GFP-tagged)) was “interacted with NOT1, NOT2, NOT3, CCR4, and CAF40”. For the same molecule, the “coimmunoprecipitation with CAF40 V186E” value (Dm CAF40 (V186E)) was “sufficient to abolish binding to full-length Bam in cell lysates”, the “coimmunoprecipitation with CCR4” value (CCR4 (GFP-tagged)) was “interacted with NOT1, NOT2, NOT3, CCR4, and CAF40” and the “coimmunoprecipitation with NOT1” value (NOT1 (GFP-tagged)) was “interacted with NOT1, NOT2, NOT3, CCR4, and CAF40”. The “coimmunoprecipitation with NOT2” value (NOT2 (GFP-tagged)) was “interacted with NOT1, NOT2, NOT3, CCR4, and CAF40”, the “coimmunoprecipitation with NOT3” value (NOT3 (GFP-tagged)) was “interacted with NOT1, NOT2, NOT3, CCR4, and CAF40” and the “pull-down of endogenous NOT1, CAF40-null cells” value (endogenous NOT1; CAF40-null HEK293T) was “did not interact with endogenous NOT1, NOT2 and NOT3”. For the same molecule, the “pull-down of endogenous NOT1” value (endogenous NOT1; [7]) was “pulled down all of the tested subunits”, the “pull-down of endogenous NOT2, CAF40-null cells” value (endogenous NOT2; CAF40-null HEK293T) was “did not interact with endogenous NOT1, NOT2 and NOT3” and the “pull-down of endogenous NOT2” value (endogenous NOT2; [7]) was “pulled down all of the tested subunits”. The “pull-down of endogenous NOT3, CAF40-null cells” value (endogenous NOT3; CAF40-null HEK293T) was “did not interact with endogenous NOT1, NOT2 and NOT3”, the “pull-down of endogenous NOT3” value (endogenous NOT3; [7]) was “pulled down all of the tested subunits” and the “pull-down of endogenous CAF40” value (endogenous CAF40) was “pulled down all of the tested subunits”. For the same molecule, the “pull-down of HA-tagged CCR4, CAF40-null cells” value (HA-tagged CCR4; CAF40-null HEK293T) was “did not interact” and the “pull-down of HA-tagged CCR4” value (HA-tagged CCR4; [7]) was “as well as HA-tagged CCR4”.
